Test system: MS2 coat protein
Test: apparent Kd, MS2 coat protein; higher = weaker binding; RNA-MaP array; FMN 200 µM where present
Summary of the method: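 Designs on Illumina sequencing-chip clusters, transcribed by stalled E. coli RNA polymerase, were exposed to SNAP-549-labelled MS2 coat protein in doubling steps from 0.7 or 1.5 nM up to 3 µM, without and then with constant ligand. The buffer held 100 mM Tris-HCl pH 7.5, 80 mM KCl, 4 mM MgCl2, BSA, DTT, yeast tRNA and Tween-20. Apparent Kd values are medians of filtered per-cluster binding-curve fits to green signal normalised to red-channel RNA signal and control-cluster median Fmax.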

[1] = designed as: OFF switch for flavin mononucleotide, no ligand
[2] = ligand present: flavin mononucleotide, designed as: OFF switch for flavin mononucleotide
[3] = designed as: ON switch for flavin mononucleotide, no ligand
[4] = ligand present: flavin mononucleotide, designed as: ON switch for flavin mononucleotide

| Sequence | apparent Kd [1] [nM] | apparent Kd [2] [nM] | apparent Kd [3] [nM] | apparent Kd [4] [nM] |
| --- | --- | --- | --- | --- |
| AGGAGAAAUGUAGGAUAUGGGCAUAUAUAUGGGCAAAGCGCAUAUAUAUGCCCAGAAGGACAUGAGGAUCACCCAUGUUUCCCU | 12.5 | 13.6 | – | – |
| AGGAGGAAUGUAGGAUAUAUAUAUAUAUAUAGGCAAAGCGUAUAUAUAUAUAUAGAAGGACAUGAGGAUCACCCAUGUUUCCCU | 9.27 | 8.99 | – | – |
| AGGCAGCUACAUGAGGAUCACCCAUGUCUGUUUGGAUCUUCCAGAAGGCACGUAAAAUCGGUGGGUGAGGAUAUGGUAGGUCCC | – | – | 30.9 | 9.91 |
| AGGCCGCUACGCCGGCUUCACGCACAGGAUAUGCAGUUACAUGAGGAUCACCCAUGUGGCCAUGUGCAGAAGGGUGGUUCGUGA | – | – | 22.1 | 5.44 |
| AGGCGAGUAGGAUAUGCGUAUUUACAGGAAAGCUGGAUGGUACAUGAGGAUCACCCAUGUAGAAGGGCUCUGAA | 21.2 | 19.4 | – | – |
| AGGCUCACAGGAUAUCUCCACGGUAACAUGAGGAUCACCCAUGUCUCAUUUUCUCGUGCAAGAGAAGGGUGAGCGG | 435 | 455 | – | – |
| AGGGAACAUGAGGAUCACCCAUGUGAGGAUAUACAAAAGAAAAGAAAAGAAAGAAGAAGUAGAAGGUACAAGAA | 28.2 | 35.5 | – | – |
| AGGGUAGUAGGAUAUACAUGAGGAUCACCCAUGUUUCCAUUACGUGACUGGUCCUAGUGUAGAAGGGCUAGCAC | – | 17.4 | – | – |
| AGGUAAACCACAGGAUAUGGCUAGUAUAACUAGCCAGAAGGGUGGUCGAAACCAUGUAAAUACAUGAGGAUCACCCAUGUGUCC | – | – | 400 | 131 |
| AGGUAACAUGAGGAUCACCCAUGUCAGGAUAUCAUGAAGAUUAGAUUAGAGGAGAGGUUGAGAAGGGACUAUAU | 55.6 | 49.5 | – | – |
| AGGUACAACGGAGGAUAUAAUAGUCUAUAGACGUUAGAAGGCCGGGCCUUCACAUGAGGAUCACCCAUGUCUCUGGAGGCGCCU | – | – | 20.8 | 16.9 |
| AGGUACAUGAGGAUCACCCAUGUAAGAGCCCUCAUGCGAUGUAGAAGGAUAAUGCGAGAAGAGCUAUAGGAUAUACAUGAGAAA | 156 | 139 | – | – |
| AGGUACGGUCGAUCAUAUCAAGGUAGAAGGCGACUGGGAAUGUGAGACAUGAGGAUCACCCAUGUCGAGGAUAUACCUGAAAGU | 88.9 | 50.1 | – | – |
| AGGUCAACCACAGGAUAUGGCUAGCAUAGCUAGCCAGAAGGGUGGUCGUUGCCAUGUAAAUACAUGAGGAUCACCCAUGUAUCC | – | – | 190 | 49.5 |
| AGGUGACAUGAGGAUCACCCAUGUAAGGAUAUACGGUUAGUGGAGAGUUGGAGGAGAGGUAGAAGGUACGGAGC | 249 | 194 | – | – |
| AGUAAGAUGCAGAAGGUGUCAGCGAGAGCUGCGACAUGAGGAUCACCCAUGUACACGUGAGUGUACAAGGAUAUGCAUCUUACA | – | – | 1090 | 431 |
| AGUACGUCAGGAUAUCUGAUGUCUAACUUCGGUUAGACAUCAGAGAAGGGACAUGAGGAUCACCCAUGUACAAA | 41.8 | 36.9 | – | – |
| AGUAUACAUGAGGAUCACCCAUGUCUGUAACGGACAGGAUAUGCGUUGCAUCACUGUAAUGCAGAAGGGUCCUGUA | – | – | 296 | 45.2 |
| AGUAUGCGAGGAUAUACAUGAGGAUCACCCAUGUGAGAGAUAAAAGUGAGAAAGACAAGUAGAAGGCGCGUACA | 61.9 | 451 | – | – |
| AGUAUGCGGCAGGAUAUCCAUCCGCGAAAAGGUGGAGAAGGGCUGACAUGAGGAUCACCCAUGUGCGUCUUGUA | 29.7 | 31 | – | – |
| AGUCAUACAGGAUAUACAUGAGGAUCACCCAUGUAAAUCCUAAAAAGAAAAUCCUCAUGUAGAAGGGUAUGACA | 13.6 | 9.24 | – | – |
| AGUCAUACAGGAUAUACAUGAGGAUCACCCAUGUUUAUCCUAAAAUAAAGAUCCUCAUGUAGAAGGGUAUGACA | 12.8 | 12.6 | – | – |
| AGUCGGAGCAGAGGAUAUACAUGAGGAUCACCCAUGUAAAUGAAUGAAGCCAGGAAACUGGCAAUGUAGAAGGCUGCUCCGACA | 18 | 52.8 | – | – |
